# In ChEMBL document CHEMBL1687858, “Natural and semisynthetic mammea-type isoprenylated dihydroxycoumarins uncouple cellular respiration” (J Nat Prod, 2011):
# Activity calls are given as the source filed them. No cut-off for these calls is given here.
# Legend:
# [1] = target: T1, Hypoxia inducible factors; HIF-1-alpha, HIF-2-alpha (Homo sapiens, UniProt Q16665+Q99814); assay: Inhibition of 1,10-phenanthrolin-induced HIF1 activation in human T47D cells expressing pGL3 construct after 16 hrs by cell-based luciferase reporter assay
# Summary of the method: (§1)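 T47D cells carrying an HIF-1 luciferase reporter, induced for 16 h either by hypoxia (1% O2) or by 10 μM 1,10-phenanthroline, with compounds over 0.31 to 20 μM. IC50 and 95% CI taken from one representative of two independent experiments, each run in triplicate.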
# [2] = tested on: PC-3; assay: Antiproliferative activity against human PC3 cells after 48 hrs; assay type: functional, cell-based; settings: PC-3, 48 h
# Summary of the method: (§2)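 Tumor cells (T47D or PC-3, from ATCC) exposed 48 h to compounds at 0.31 to 20 μM, from DMSO stocks with final DMSO under 0.5%. EC50 and 95% CI derived from one experiment run in triplicate. Maximum inhibition set at 50% for T47D and 40% for PC-3.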
# [3] = tested on: T47D; assay: Antiproliferative activity against human T47D cells after 48 hrs; assay type: functional, cell-based; summary of the method: as §2
# [4] = target: T1, Hypoxia inducible factors; HIF-1-alpha, HIF-2-alpha; assay: Inhibition of hypoxia-induced HIF1 activation in human T47D cells expressing pGL3 construct after 16 hrs by cell-based luciferase reporter assay; summary of the method: as §1
# [5] = tested on: T47D; assay: Effect on cellular respiration in human T47D cells assessed as decrease in oxygen consumption at 10 uM by cell-based reporter assay; assay type: functional
# Summary of the method: (§3)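 Oxygen consumption of T47D cells measured with compound at 0.3, 1, 3 and 10 μM. Reported as Relative Respiration Rate = 100 × (OCR compound / OCR untreated control) − 100. FCCP included as reference uncoupler. Mean + SD from three independent experiments.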
# [6] = tested on: T47D; assay: Effect on cellular respiration in human T47D cells assessed as decrease in oxygen consumption at 0.3 to 10 uM by cell-based reporter assay in presence of F0F1ATPase 1 uM inhibitor oligomycin; assay type: functional
# [7] = tested on: T47D; assay: Inhibition of hypoxia-induced VEGF protein secretion in human T47D cells after 16 hrs by ELISA; assay type: functional, cell-based
# Summary of the method: (§4)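 T47D cells held under hypoxia (1% O2, 16 h) with compound at 3 or 10 μM. VEGF in conditioned medium measured by ELISA and normalized to cellular protein. Normoxic and hypoxic medium controls included. Mean + SD from one experiment run in triplicate.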
# [8] = tested on: PC-3; assay: Antiproliferative activity against human PC3 cells assessed as cell viability at 20 uM; assay type: functional; settings: read-out: Activity
# [9] = tested on: T47D; assay: Effect on cellular respiration in human T47D cells assessed as increase in state 4 respiration at 0.3 to 3 uM by cell-based reporter assay; assay type: functional
# Summary of the method: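 Respiring T47D cells given oligomycin (1 μM) to set state 4 respiration, then compound or FCCP added at 0.3, 1 and 3 μM. Reported as Respiration Index = OCR (oligomycin + compound) / OCR (oligomycin).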
# [10] = tested on: T47D; assay: Inhibition of hypoxia-induced VEGF protein secretion in human T47D cells at 3 uM after 16 hrs by ELISA; assay type: functional; summary of the method: as §4
# [11] = tested on: T47D; assay: Cytostatic effect against human T47D cells assessed as cell growth inhibition at 20 uM after 48 hrs; assay type: functional; design: scale not given: the % may be the effect or the level left
# [12] = tested on: T47D; assay: Effect on cellular respiration in human T47D cells assessed as oxygen consumption at 0.3 uM by cell-based reporter assay; assay type: functional; summary of the method: as §3
# [13] = tested on: T47D; assay: Inhibition of hypoxia-induced VEGF protein secretion in human T47D cells upto 10 uM after 16 hrs by ELISA; assay type: functional; summary of the method: as §4
SMILES,IC50 [1] [µM],IC50 [2] [µM],IC50 [3] [µM],IC50 [4] [µM],Activity [5],Activity [6],inhibition [7],viability at 20 µM [8] [%],Activity [9],inhibition [10],Activity [11] [%],Activity [12],Activity [13] [µM]
CC[C@H](C)C(=O)c1c(O)c(CC=C(C)C)c(O)c2c(-c3ccccc3)cc(=O)oc12,5.96,5.26,4.01,6.76,,,,,,,,,
CC(C)=CCc1c(O)c(C(=O)CC(C)C)c(O)c2c(-c3ccccc3)cc(=O)oc12 [MAMMEISIN],3.71,5.31,4.28,4.44,,,,,,,,,
CCCc1cc(=O)oc2c(C(=O)[C@@H](C)CC)c(O)c(CC=C(C)C)c(O)c12,3.25,6.05,3.22,5.04,,,,,,,,,
CCCC[C@H](O)c1cc(=O)oc2c(C(=O)[C@@H](C)CC)c(OC)c(CC=C(C)C)c(OC)c12,6.5,6.41,4.54,6.31,Active,Active,Dose-dependent effect,93,Non-toxic,Active,91,inactive,
CCCC[C@H](OC(C)=O)c1cc(=O)oc2c(C(=O)[C@@H](C)CC)c(O)c(CC=C(C)C)c(OC(C)=O)c12,1.68,1.16,0.97,2.06,,,,,,,,,
CCCCCc1cc(=O)oc2c(CC=C(C)C)c(O)c(C(=O)CC(C)C)c(O)c12,4.12,3.36,3.13,4.19,,,,,,,,,
CC[C@H](C)C(=O)c1c(O)c(CC=C(C)C)c2oc(=O)cc(-c3ccccc3)c2c1O,4.82,3.82,2.88,4.63,,,,,,,,,
CCCCCc1cc(=O)oc2c(C(=O)[C@@H](C)CC)c(O)c(CC=C(C)C)c(O)c12,3.4,2.19,1.56,3.73,,,,,,,,,
CCCC[C@H](O)c1cc(=O)oc2c(C(=O)[C@@H](C)CC)c(O)c(CC=C(C)C)c(O)c12,2.3,2.09,1.36,2.23,Active,Active,Dose-dependent effect,,Active,inactive,,inactive,
CC(C)=CCc1c(O)c(C(=O)CC(C)C)c2oc(=O)cc(-c3ccccc3)c2c1O [ISOMAMMEISIN],3.73,2.18,1.57,3.23,Active,Active,Dose-dependent effect,,Active,,,inactive,
CCCC[C@H](OC)c1cc(=O)oc2c(CC(=O)[C@@H](C)CC)c(OC)c(CC=C(C)C)c(OC)c12,15.7,> 20,4.67,5.91,,,,,,,,,
CCCCCc1cc(=O)oc2c(CC=C(C)C)c(O)c(C(=O)[C@H](C)CC)c(O)c12 [MAMMEA C/AB],5.31,4.18,3.57,5.7,,,,,,,,,
CCCc1cc(=O)oc2c(CC=C(C)C)c(O)c(C(=O)[C@H](C)CC)c(O)c12,8.21,10.5,5.52,9.96,Active,Active,,,Active,,,inactive,1
CCCCCc1cc(=O)oc2c(C(=O)CC(C)C)c(O)c(CC=C(C)C)c(O)c12,2.71,1.88,1.36,2.76,Active,Active,Dose-dependent effect,,Active,,,inactive,
CCCC[C@H](OC(C)=O)c1cc(=O)oc2c(C(=O)[C@@H](C)CC)c(OC(C)=O)c(CC=C(C)C)c(O)c12,5.47,6.41,4.72,5.11,,,,,,,,,
CCCC[C@H](OC(C)=O)c1cc(=O)oc2c(C(=O)[C@@H](C)CC)c(OC(C)=O)c(CC=C(C)C)c(OC(C)=O)c12,1.06,1.17,0.73,0.83,Active,Active,,65,Non-toxic,,82,inactive,
CCCc1cc(=O)oc2c(C(=O)CC(C)C)c(O)c(CC=C(C)C)c(O)c12,1.28,2.27,1.32,2.2,Active,Active,Dose-dependent effect,,Active,inactive,,inactive,
CCCC[C@H](O)c1cc(=O)oc2c(CC(=O)[C@@H](C)CC)c(OC)c(CC=C(C)C)c(OC)c12,11.3,10.6,6.18,7.42,,,,,,,,,
CCCC[C@H](OC)c1cc(=O)oc2c(C(=O)[C@@H](C)CC)c(OC)c(CC=C(C)C)c(OC)c12,18.4,> 20,6.95,13.2,,,,,,,,,
CCCC[C@H](O)c1cc(=O)oc2c(C(=O)CC(C)C)c(O)c(CC=C(C)C)c(O)c12,1.81,1.14,0.91,1.72,,,,,,,,,
CCCc1cc(=O)oc2c(CC=C(C)C)c(O)c(C(=O)CC(C)C)c(O)c12,9.56,7.03,3.62,9.4,,,,,,,,,
